{"source": "ChEMBL document CHEMBL3232802", "about": "“6-Amino-2,4,5-trimethylpyridin-3-ols: a new general synthetic route and antiangiogenic activity” (2014)", "key": {"Chorioallantoic membrane [1]": {"test_system": "Chorioallantoic membrane", "assay": "Antiangiogenic activity in chicken chorioallantoic membrane assessed as inhibition of VEGF-induced blood vessel formation at 0.01 nmol […] measured after 3 days", "format": "functional, cell membranes", "conditions": "Gallus gallus"}, "A549 [2]": {"test_system": "A549", "assay": "Cytotoxicity against human A549 cells inoculated with chicken chorioallantoic membrane assessed as tumor inhibition after 3 days", "format": "functional, cell-based", "method_in_brief": "(§1)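 A549 cells (2 × 10⁶ cells/CAM) in Matrigel implanted on CAM, then compound at different concentrations; incubated three days at 37 °C, 55% humidity. Tumor mass grown on CAM isolated and weighed; mean ± S.E.M.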"}, "Chorioallantoic membrane [3]": {"test_system": "Chorioallantoic membrane", "assay": "Antiangiogenic activity in human A549 cells inoculated chicken chorioallantoic membrane assessed as inhibition of blood vessel formation at 0.01 pmol after 3 days", "format": "functional, Gallus gallus", "method_in_brief": "(§2)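 A549 lung cancer cells (2 × 10⁶ cells/CAM) in Matrigel inoculated onto CAM instead of VEGF, then compound at varied doses; three days at 37 °C, 55% humidity. Vessel branch points within tumor region counted double-blind by two observers; mean ± S.E.M.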"}, "Chorioallantoic membrane [4]": {"test_system": "Chorioallantoic membrane", "assay": "Antiangiogenic activity in human A549 cells inoculated chicken chorioallantoic membrane assessed as inhibition of blood vessel formation after 3 days", "format": "functional, cell-based", "conditions": "Gallus gallus", "method_in_brief": "as §2"}, "Chorioallantoic membrane [5]": {"test_system": "Chorioallantoic membrane", "assay": "Antiangiogenic activity in chicken chorioallantoic membrane assessed as inhibition of VEGF-induced blood vessel formation treated 30 mins before VEGF addition measured after 3 days", "format": "functional", "conditions": "Gallus gallus"}, "Chorioallantoic membrane [6]": {"test_system": "Chorioallantoic membrane", "assay": "Antiangiogenic activity in human A549 cells inoculated chicken chorioallantoic membrane assessed as inhibition of blood vessel formation at 1 pmol after 3 days", "format": "functional, Gallus gallus", "method_in_brief": "as §2"}, "Chorioallantoic membrane [7]": {"test_system": "Chorioallantoic membrane", "assay": "Antiangiogenic activity in human A549 cells inoculated chicken chorioallantoic membrane assessed as inhibition of blood vessel formation at 0.1 pmol after 3 days", "format": "functional, Gallus gallus", "method_in_brief": "as §2"}, "A549 [8]": {"test_system": "A549", "assay": "Cytotoxicity against human A549 cells inoculated with chicken chorioallantoic membrane assessed as tumor inhibition at 1 pmol after 3 days", "format": "functional", "method_in_brief": "as §1"}, "A549 [9]": {"test_system": "A549", "assay": "Cytotoxicity against human A549 cells inoculated with chicken chorioallantoic membrane assessed as tumor inhibition at 0.1 pmol after 3 days", "format": "functional", "method_in_brief": "as §1"}, "A549 [10]": {"test_system": "A549", "assay": "Cytotoxicity against human A549 cells inoculated with chicken chorioallantoic membrane assessed as tumor inhibition at 0.01 pmol after 3 days", "format": "functional", "method_in_brief": "as §1"}}}
{"smiles": "Cc1nc(NCc2ccccc2)c(C)c(C)c1O", "values": [{"measurement": "inhibition", "setting": "Chorioallantoic membrane [1]", "value": 56.7, "unit": "%"}]}
{"smiles": "Cc1nc(Nc2ccc([N+](=O)[O-])cc2)c(C)c(C)c1O", "values": [{"measurement": "inhibition", "setting": "Chorioallantoic membrane [1]", "value": 75, "unit": "%"}, {"measurement": "inhibition", "setting": "A549 [2]", "value": "Dose-dependent effect"}, {"measurement": "inhibition (INH)", "setting": "Chorioallantoic membrane [3]", "value": 19.9, "unit": "%"}, {"measurement": "inhibition", "setting": "Chorioallantoic membrane [4]", "value": "Dose-dependent effect"}, {"measurement": "ID50", "setting": "Chorioallantoic membrane [5]", "value": 4.4, "unit": "pg"}, {"measurement": "inhibition", "setting": "Chorioallantoic membrane [5]", "value": "Dose-dependent effect"}, {"measurement": "inhibition (INH)", "setting": "Chorioallantoic membrane [6]", "value": 34.5, "unit": "%"}, {"measurement": "inhibition (INH)", "setting": "Chorioallantoic membrane [7]", "value": 25.6, "unit": "%"}, {"measurement": "inhibition (INH)", "setting": "A549 [8]", "value": 50.1, "unit": "%"}, {"measurement": "inhibition (INH)", "setting": "A549 [9]", "value": 44.4, "unit": "%"}, {"measurement": "inhibition (INH)", "setting": "A549 [10]", "value": 25.3, "unit": "%"}]}
{"smiles": "Cc1nc(Nc2ccccc2)c(C)c(C)c1O", "values": [{"measurement": "inhibition", "setting": "Chorioallantoic membrane [1]", "value": 69.4, "unit": "%"}]}
{"smiles": "Cc1nc(N2CCOCC2)c(C)c(C)c1O", "values": [{"measurement": "inhibition", "setting": "Chorioallantoic membrane [1]", "value": 59, "unit": "%"}]}
{"smiles": "Cc1nc(N)c(C)c(C)c1O", "values": [{"measurement": "inhibition", "setting": "Chorioallantoic membrane [1]", "value": 80.9, "unit": "%"}, {"measurement": "inhibition", "setting": "A549 [2]", "value": "Dose-dependent effect"}, {"measurement": "inhibition (INH)", "setting": "Chorioallantoic membrane [3]", "value": 16.6, "unit": "%"}, {"measurement": "inhibition", "setting": "Chorioallantoic membrane [4]", "value": "Dose-dependent effect"}, {"measurement": "ID50", "setting": "Chorioallantoic membrane [5]", "value": 3.2, "unit": "pg"}, {"measurement": "inhibition", "setting": "Chorioallantoic membrane [5]", "value": "Dose-dependent effect"}, {"measurement": "inhibition (INH)", "setting": "Chorioallantoic membrane [6]", "value": 20.7, "unit": "%"}, {"measurement": "inhibition (INH)", "setting": "Chorioallantoic membrane [7]", "value": 18, "unit": "%"}, {"measurement": "inhibition (INH)", "setting": "A549 [8]", "value": 27.4, "unit": "%"}, {"measurement": "inhibition (INH)", "setting": "A549 [9]", "value": 25.2, "unit": "%"}, {"measurement": "inhibition (INH)", "setting": "A549 [10]", "value": 20.5, "unit": "%"}]}
{"smiles": "Cc1nc(NCCCOc2nc(C)c(O)c(C)c2C)c(C)c(C)c1O", "values": [{"measurement": "inhibition", "setting": "Chorioallantoic membrane [1]", "value": 67.3, "unit": "%"}]}
{"smiles": "Cc1nc(N(c2ccccc2)c2ccccc2)c(C)c(C)c1O", "values": [{"measurement": "inhibition", "setting": "Chorioallantoic membrane [1]", "value": 65.4, "unit": "%"}]}
{"smiles": "Cc1nc(-n2cccc2)c(C)c(C)c1O", "values": [{"measurement": "inhibition", "setting": "Chorioallantoic membrane [1]", "value": 44, "unit": "%"}]}
{"smiles": "Cc1nc(NCCCO)c(C)c(C)c1O", "values": [{"measurement": "inhibition", "setting": "Chorioallantoic membrane [1]", "value": 46.3, "unit": "%"}]}
{"smiles": "CCCCCCNc1nc(C)c(O)c(C)c1C", "values": [{"measurement": "inhibition", "setting": "Chorioallantoic membrane [1]", "value": 53.7, "unit": "%"}]}
{"smiles": "Cc1nc(NC2CCCCC2)c(C)c(C)c1O", "values": [{"measurement": "inhibition", "setting": "Chorioallantoic membrane [1]", "value": 36.8, "unit": "%"}]}
{"smiles": "Cc1nc(Nc2ccc(Br)cc2)c(C)c(C)c1O", "values": [{"measurement": "inhibition", "setting": "Chorioallantoic membrane [1]", "value": 61.7, "unit": "%"}]}
{"smiles": "Cc1nc(Nc2ccc3c(c2)OCO3)c(C)c(C)c1O", "values": [{"measurement": "inhibition", "setting": "Chorioallantoic membrane [1]", "value": 62.4, "unit": "%"}]}
{"smiles": "CCCCCCCCCCCCCCCCNc1nc(C)c(O)c(C)c1C", "values": [{"measurement": "inhibition", "setting": "Chorioallantoic membrane [1]", "value": 30.1, "unit": "%"}]}
{"smiles": "Cc1nc(N2CCN(C)CC2)c(C)c(C)c1O", "values": [{"measurement": "inhibition", "setting": "Chorioallantoic membrane [1]", "value": 24.7, "unit": "%"}]}
{"smiles": "Cc1nc(N2CCCC2)c(C)c(C)c1O", "values": [{"measurement": "inhibition", "setting": "Chorioallantoic membrane [1]", "value": 69.5, "unit": "%"}]}
{"smiles": "Cc1nc(N(C)c2ccccn2)c(C)c(C)c1O", "values": [{"measurement": "inhibition", "setting": "Chorioallantoic membrane [1]", "value": 42.2, "unit": "%"}]}
{"smiles": "Cc1nc(Nc2ccccc2C(C)C)c(C)c(C)c1O", "values": [{"measurement": "inhibition", "setting": "Chorioallantoic membrane [1]", "value": 55.3, "unit": "%"}]}
{"smiles": "CN(C)c1ccc(/C=C2\\C(=O)Nc3ccccc32)cc1", "values": [{"measurement": "inhibition", "setting": "Chorioallantoic membrane [1]", "value": 70.5, "unit": "%"}, {"measurement": "inhibition", "setting": "A549 [2]", "value": "Dose-dependent effect"}, {"measurement": "inhibition (INH)", "setting": "Chorioallantoic membrane [3]", "value": 20.8, "unit": "%"}, {"measurement": "inhibition", "setting": "Chorioallantoic membrane [4]", "value": "Dose-dependent effect"}, {"measurement": "ID50", "setting": "Chorioallantoic membrane [5]", "value": 10.5, "unit": "pg"}, {"measurement": "inhibition", "setting": "Chorioallantoic membrane [5]", "value": "Dose-dependent effect"}, {"measurement": "inhibition (INH)", "setting": "Chorioallantoic membrane [6]", "value": 36.2, "unit": "%"}, {"measurement": "inhibition (INH)", "setting": "Chorioallantoic membrane [7]", "value": 25.1, "unit": "%"}, {"measurement": "inhibition (INH)", "setting": "A549 [8]", "value": 26.8, "unit": "%"}, {"measurement": "inhibition (INH)", "setting": "A549 [9]", "value": 23.4, "unit": "%"}, {"measurement": "inhibition (INH)", "setting": "A549 [10]", "value": 16.2, "unit": "%"}]}
